From PMC3113694 (Cancer research, 2010)
Values joined by “and” are separate entries in the source; they are usually repeats but may differ in a detail not shown here. Equal values may be shown once. Values belong to the compound of their own block, whether it stands above or below them.

Legend:
[1] = system: Jurkat; assay: Cytotoxicity, sulforhodamine B assay; type: cell-based; conditions: read-out: 72 hour IC50; Jurkat human leukemia; exposure 72 h
[2] = system: GL-1; assay: Cytotoxicity, sulforhodamine B assay; type: cell-based; conditions: read-out: 72 hour IC50; GL-1 dog lymphoma; exposure 72 h
[3] = system: U-937; assay: Cytotoxicity, sulforhodamine B assay; type: cell-based, Human; conditions: read-out: 72 hour IC50, exposure time 72 h
[4] = Pharmacokinetics in mice after tail vein injection; type: in vivo, C57/BL6 mice
[5] = system: MDA-MB-231; assay: Cytotoxicity, sulforhodamine B assay; type: cell-based; conditions: read-out: 72 hour IC50; MDA-MB-231 human breast; exposure 72 h
[6] = target: T1, procaspase-3 D3A (Homo sapiens, UniProt P42574, D175A/D28A/D9A); assay: Procaspase-3 activation; type: biochemical; conditions: 50 µM compound; for Incubation time to maximal activity: procaspase-3 7.5 µM, zinc 10 µM
T1 sequence (P42574 1-277 D9A/D28A/D175A): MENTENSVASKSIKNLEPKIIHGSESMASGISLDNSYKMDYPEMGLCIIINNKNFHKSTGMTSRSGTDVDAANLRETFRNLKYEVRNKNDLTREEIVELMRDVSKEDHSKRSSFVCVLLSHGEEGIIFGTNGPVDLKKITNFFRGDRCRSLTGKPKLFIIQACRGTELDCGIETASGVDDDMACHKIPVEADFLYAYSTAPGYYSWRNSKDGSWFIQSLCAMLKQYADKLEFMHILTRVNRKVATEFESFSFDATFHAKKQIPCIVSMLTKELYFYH
Method in brief: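 Zinc-free uncleavable procaspase-3 (D9A/D28A/D175A), recombinantly expressed, at 7.5 µM in Chelex-treated 50 mM Hepes, 300 mM NaCl. Incubated with 10 µM ZnSO4. Basal activity read with 200 µM Ac-DEVD-pNA at 405 nm. Vehicle or test compound then added to 50 µM final and activity re-read every 20 min. Activity was taken from the slope and normalised to a zinc-free sample (100%) and DMSO (0%), n=3.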

[7] = system: healthy dog; assay: Toxicity of intravenous PAC-1 in a healthy dog; type: in vivo; conditions: 25 mg/kg as a 5-minute intravenous infusion; transient, not life-limiting
[8] = system: HeLa; assay: Cytotoxicity, sulforhodamine B assay; type: cell-based; conditions: read-out: 72 hour IC50; HeLa human cervical; exposure 72 h
[9] = system: C57/BL6 mice; conditions: mouse, in vivo
[10] = system: 17–71; assay: Cytotoxicity, MTS cell viability assay; type: cell-based; conditions: read-out: 72 hour IC50, 17–71 dog lymphoma, exposure 72 h
[11] = system: SK-Mel-5; assay: Cytotoxicity, sulforhodamine B assay; type: cell-based; conditions: read-out: 72 hour IC50; SK-Mel-5 human melanoma; exposure 72 h
[12] = read-out: Kd of PAC-1:Zn^2+; cited from earlier work
[13] = system: EL-4; assay: Cytotoxicity, sulforhodamine B assay; type: cell-based; conditions: read-out: 72 hour IC50; EL-4 mouse lymphoma; exposure 72 h
[14] = system: OSW; assay: Cytotoxicity, sulforhodamine B assay; type: cell-based; conditions: read-out: 72 hour IC50; OSW dog lymphoma; exposure 72 h
[15] = system: C57/BL6 mice; assay: Toxicity determination in mice after tail vein injection
[16] = Pharmacokinetics in healthy research dogs, single IV dose; type: in vivo; conditions: 25 mg/kg IV; individual dogs Hound A-D

Peak plasma concentration ([4]; 20 mg/kg tail vein injection): ~ 50 µM
Incubation time to maximal activity [6]: 5 min
SMILES: C=CCc1cccc(/C=N/NC(=O)CN2CCN(Cc3ccccc3)CC2)c1O [PAC-1]
IC50 [1]: 5.7 ± 2.8 µM
IC50 [2]: 4.9 ± 0.3 µM
IC50 [3]: 9.3 ± 0.5 µM
IC50 [5]: 9.9 ± 1 µM
Neurotoxicity in one healthy dog [7]: grand mal seizure activity
IC50 [8]: 15.5 ± 3.8 µM
Onset of neurotoxicity after drug administration [9]: ≤ 5 min
IC50 [10]: 2.5 ± 0.9 µM
IC50 [11]: 11.5 ± 3.6 µM
Kd [12]: 0.052 ± 0.002 µM
IC50 [13]: 3.8 ± 0.9 µM
IC50 [14]: 8.6 ± 1.3 µM
Resolution of neurotoxicity ([15]; in HPβCD via tail vein injection): ≤ 2 h
Dose at which significant neurological symptoms first appear ([15]; tail vein injection): 20 mg/kg
Dose where acute neurological symptoms are present ([15]; tail vein injection): 50 mg/kg

Incubation time to maximal activity [6]: 5 min
MRT [16]: 1.27 h and 1.40 h and 1.10 h and 1.29 h
Tmax [16]: 0.17 h
SMILES: C=CCc1cccc(C=NNC(=O)CN2CCN(Cc3ccc(S(N)(=O)=O)cc3)CC2)c1O [S-PAC-1]
Peak plasma levels ([4]; 350 mg/kg tail vein injection, without signs of neurotoxicity): ~ 3500 µM
Enhancement of enzymatic activity of the proenzyme ([6]; procaspase-3 D3A 7.5 µM, ZnSO4 10 µM): enhances the enzymatic activity of the proenzyme by relief of zinc-mediated inhibition, although to a lesser degree than PAC-1
AUMC0-inf [16]: 93.63 h*h*ug/ml and 104.77 h*h*ug/ml and 90.48 h*h*ug/ml and 101.78 h*h*ug/ml
Cls [16]: 0.34 L/h/kg and 0.335 L/h/kg and 0.304 L/h/kg and 0.317 L/h/kg
Vss [16]: 0.4325 L/kg and 0.4708 L/kg and 0.3348 L/kg and 0.41 L/kg
